Data set [1] has as its system 293 (integrin αvβ6–negative) tumors. Put plainly: Excised tissue biodistribution. The format is in vivo, mice. Particulars: γ-counter, mean ± SD. A digest of the protocol:
(§1)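 Tumors were grown as subcutaneous shoulder xenografts (10^7 BxPC3 or HEK-293 cells) in 6-wk female nu/nu mice to 10 mm diameter. Isoflurane-anaesthetised mice received 2–3 MBq of 18F-fluorobenzoate peptide by tail vein and were euthanised at 0.5 or 2 h. Weighed tissues were γ-counted and expressed as decay-corrected %ID/g, mean ± SD. Group sizes: BxPC3 3 (0.5 h), 4–5 (2 h); 293 3 (0.5 h), 3–4 (2 h); nontumor 6 (0.5 h), 8 (2 h).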

In data set [2] the test system is BxPC3 xenografted tumors; heart (blood) radioactivity. Put plainly: Dynamic PET. The format is in vivo. As to conditions: from radioactivity in the heart, 10-min dynamic PET, mice, tail vein. A digest of the protocol: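 Female nu/nu mice (6 wk) received 10^7 BxPC3 or HEK-293 cells subcutaneously in the shoulder and grew tumors to 10 mm diameter. Under isoflurane, mice got 2–3 MBq of 18F-fluorobenzoate-labelled peptide by tail vein. A 10-min dynamic scan was acquired on a rodent microPET. Mean signal in ellipsoid regions of interest was quantified.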

Data set [3] relates to BxPC3 (integrin αvβ6–positive) tumors. Description: Excised tissue biodistribution. It is filed as in vivo, mice. As to conditions: γ-counter, mean ± SD. The method in brief:
as §1

For data set [4], the system named is BxPC3 (integrin αvβ6–positive) pancreatic adenocarcinoma xenografted tumors. Put plainly: Small-animal PET, static scans, BxPC3 xenografts. It is filed as in vivo, mice. Particulars: mean ± SD. The method in brief:
(§2)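 Nu/nu female mice (6 wk) carried BxPC3 shoulder xenografts of 10 mm diameter. Under isoflurane they were dosed intravenously (tail vein) with 2–3 MBq of 18F-fluorobenzoate-labelled peptide. Rodent microPET 5-min static scans were taken at 0.5, 1 and 2 h. Tumor, kidney, liver and hind-leg muscle signals were quantified, given as mean ± SD (n = 4–5 per tracer) and compared by 2-tailed t test, P < 0.05.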

Data set [5] in a line: Small-animal PET, static scans, BxPC3 xenografts. It is filed as in vivo, mice. As to conditions: female, nu/nu, mouse, iv, total radioactivity. A digest of the protocol: as §2
For another data set, the system named is BxPC3 tumors. Put plainly: Coinjection study with unlabeled peptide, excised tissue biodistribution. The format is in vivo, mice. As to conditions: 250 µg unlabeled S02 coinjected.

From paper PMC4130341 (Journal of nuclear medicine : official publication, Society …, 2013) come the findings set out here.

Bridge positions count the residues as written; N and C are the ends. Peptide text beside a SMILES is read from it. * marks the point of attachment. Benzoyl(4-F) = O=C(c1ccc(F)cc1)*

A word on the tissue uptake: it is the percentage of the injected dose found per gram of tissue.

Turning to `CC[C@H](C)[C@@H]1NC(=O)[C@@H]2CSSC[C@H](NC(=O)CNC(=O)c3ccc(F)cc3)C(=O)N[C@@H](CCCNC(=N)N)C(=O)N[C@@H](CO)C(=O)N[C@@H](CC(C)C)C(=O)N[C@@H](C)C(=O)N[C@@H](CCCNC(=N)N)C(=O)N[C@@H]([C@@H](C)O)C(=O)N[C@@H](CC(=O)O)C(=O)N[C@@H](CC(C)C)C(=O)N[C@@H](CC(=O)O)C(=O)N[C@@H](Cc3c[nH]cn3)C(=O)N[C@@H](CC(C)C)C(=O)N[C@@H](CCCNC(=N)N)C(=O)NCC(=O)N[C@@H](CCCNC(=N)N)C(=O)N[C@H]3CSSC[C@H](NC1=O)C(=O)N[C@@H](CC(C)C)C(=O)N[C@@H](CCC(=O)O)C(=O)N[C@@H](CC(N)=O)C(=O)NCC(=O)N[C@@H](Cc1ccccc1)C(=O)N[C@H](C(=O)NCC(=O)O)CSSC[C@H](NC(=O)[C@H](CC(=O)O)NC(=O)[C@H](CO)NC(=O)[C@H](CC(=O)O)NC(=O)[C@H](CO)NC(=O)[C@H](CO)NC3=O)C(=O)N[C@@H](CC(C)C)C(=O)N[C@@H](C)C(=O)N[C@@H](CCC(=O)O)C(=O)N2` [^18F-fluorobenzoate-S02] ({Benzoyl(4-F)}-GCRSLARTDLDHLRGRCSSDSDCLAECICLENGFCG-OH; disulfide 2-27, 17-29, 23-35; C-terminus assumed), the “tumor uptake, excised tissue, 293” value in data set [1] (0.5 h after injection, n = 3) came to 0.11 ± 0.02 %ID/g; in data set [1] (2 h after injection, n = 3–4) it was 0.10 ± 0.05 %ID/g. For the same molecule, the blood clearance half-time in data set [2] turned out to be 1.8 min. For the same molecule, the “tumor uptake, excised tissue, BxPC3” value in data set [3] (0.5 h after injection, n = 3) stood at 0.71 ± 0.13 %ID/g; in data set [3] (2 h after injection, n = 4–5) it was 0.24 ± 0.06 %ID/g. For the same molecule, in data set [4] (0.5 h), the “kidney uptake, PET” value is listed as 18% ± 6%. For the same molecule, in data set [4] (0.5 h after injection, 2–3 MBq tail vein, nude mice, n = 4–5), the “tumor uptake, PET, BxPC3” value is on record as 1.3% ± 0.4%. The “tumor signal, PET, BxPC3” value in data set [4] (1 h after injection, 2–3 MBq tail vein) worked out at 0.7 ± 0.3 % ID/g. Also, the “liver uptake, PET” value in data set [4] (time not printed at place (given beside the 0.5 h kidney values)) is 0.9% ± 0.3%. Moreover, the tissue uptake at 1 h in data set [5] (kidney) stood at 7 ± 3 %ID/g; in data set [5] (liver) it was 0.3 ± 0.1 %ID/g. For the same molecule, the “effect of unlabeled peptide coinjection on tumor uptake” value in the data set with BxPC3 tumors was “does not demonstrate tumor uptake reduction”.
